Laboratory results as given in ChEMBL document CHEMBL2331121, “Design, synthesis, and pharmacological characterization of N- and O-substituted 5,6,7,8-tetrahydro-4H-isoxazolo[4,5-d]azepin-3-ol analogues: novel 5-HT(2A)/5-HT(2C) receptor agonists with pro-cognitive properties” (J Med Chem, 2013).
Calls of active or inactive are those of the source. No cut-off for these calls is given here.

Columns and labels:
[1] = organism: Homo sapiens; assay: Selectivity ratio of EC50 for human 5HT2A receptor to EC50 for M1 muscarinic receptor (unknown origin) by FLIPR assay
[2] = molecular target: T1, 5-hydroxytryptamine receptor 2C (Homo sapiens) (UniProt P28335); assay: Ratio of EC50 for human 5HT2C receptor by calcium fiux-based fluorescence assay to […] accumulation-based TR-FRET assay; type: functional
T1 sequence (whole entry): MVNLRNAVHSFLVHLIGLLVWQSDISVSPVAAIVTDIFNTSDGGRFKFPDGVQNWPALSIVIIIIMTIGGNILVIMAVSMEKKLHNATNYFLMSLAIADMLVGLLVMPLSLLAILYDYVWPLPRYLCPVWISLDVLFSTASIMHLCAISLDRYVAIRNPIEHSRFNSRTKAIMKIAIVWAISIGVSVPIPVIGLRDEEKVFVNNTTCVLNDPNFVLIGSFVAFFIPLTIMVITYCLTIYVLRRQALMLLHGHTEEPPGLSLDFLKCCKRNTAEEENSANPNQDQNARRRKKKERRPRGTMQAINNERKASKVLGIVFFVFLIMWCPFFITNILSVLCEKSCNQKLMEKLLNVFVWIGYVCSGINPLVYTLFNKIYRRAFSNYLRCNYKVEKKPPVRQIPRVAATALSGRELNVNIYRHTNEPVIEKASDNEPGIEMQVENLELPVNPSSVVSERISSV

[3] = molecular target: T2, 5-hydroxytryptamine receptor 2A (Homo sapiens, UniProt P28223); assay: Ratio of EC50 for human 5HT2A receptor by calcium fiux-based fluorescence assay to EC50 for 5HT2A by IP1 accumulation-based TR-FRET assay; type: functional
[4] = molecular target: T1, 5-hydroxytryptamine receptor 2C (Homo sapiens); assay: Agonist activity at human 5HT2C receptor expressed in HEK293 cells assessed as induction of intracellular calcium release by fluorescence assay relative to 5HT; type: functional, cell-based
In short: (§1)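 Stable polyclonal 5-HT2A or 5-HT2C HEK293 cells seeded on poly-D-lysine plates (6 × 10⁴ cells/well). Next day loaded with Fluo-4/AM for 1 h at 37 °C in HBSS/20 mM HEPES/1 mM CaCl₂/1 mM MgCl₂/2.5 mM probenecid, pH 7.4. Fluorescence (485 ex/525 em) recorded before and up to 90 s after agonist. Response relative to 5-HT on the same plate. Duplicate, at least three times.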

[5] = molecular target: T2, 5-hydroxytryptamine receptor 2A; assay: Agonist activity at human 5HT2A receptor expressed in HEK293 cells assessed as induction of intracellular calcium release by fluorescence assay relative to 5HT; type: functional, cell-based; in short: as §1
[6] = system: Mus musculus; assay: Procognitive effect in C57Bl/6J mouse assessed as number of familiar arm entry at 0.43 mg/kg, po administered 30 mins prior to acquisition trial measured after 24 hrs in presence of SB242084; type: functional
In short: (§2)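 Male C57Bl/6J mice aged 8 weeks, two-trial place recognition Y-maze. 3 min acquisition with two arms open; 24 h ITI; 3 min retention with all three arms open. Drug given po 30 min before acquisition, vehicle 10% HP-βCD. SB242084 2.1 mg/kg co-administered where stated; doses as free base. Readouts are % distance, arm entries and time in each arm. Familiar arms pooled; one-way ANOVA.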

[7] = system: Mus musculus; assay: Procognitive effect in C57Bl/6J mouse assessed as number of novel arm entry at 0.43 mg/kg, po administered 30 mins prior to acquisition trial measured after 24 hrs in presence of SB242084; type: functional; in short: as §2
[8] = system: Mus musculus; assay: Procognitive effect in C57Bl/6J mouse assessed as distance traveled in the novel arm at 0.43 mg/kg, po administered 30 mins prior to acquisition trial measured after 24 hrs in presence of SB242084 (reference value: 37 +/-5.8%); type: functional; in short: as §2
[9] = system: Mus musculus; assay: Procognitive effect in C57Bl/6J mouse assessed as time spent in familiar arm at 0.43 mg/kg, po administered 30 mins prior to acquisition trial measured after 24 hrs by Y-maze test; type: functional; in short: as §2
[10] = system: Mus musculus; assay: Procognitive effect in C57Bl/6J mouse assessed as time spent in novel arm at 0.43 mg/kg, po administered 30 mins prior to acquisition trial measured after 24 hrs by Y-maze test; type: functional; in short: as §2
[11] = system: Mus musculus; assay: Procognitive effect in C57Bl/6J mouse assessed as distance traveled in the novel arm at 0.43 mg/kg, po administered 30 mins prior to acquisition trial measured after 24 hrs by Y-maze test (reference value: 37 +/- 5.8%); type: functional; in short: as §2
[12] = molecular target: T3, 5-hydroxytryptamine receptor 2C (Rattus norvegicus) (UniProt P08909); assay: Displacement of [125I]-N-(p-I-Bn)-THAZ from 5HT2C in Sprague-Dawley rat hippocampal membrane at 100 uM after 40 mins by autoradiography; type: tissue-based; conditions: Hippocampus
T3 sequence (whole entry): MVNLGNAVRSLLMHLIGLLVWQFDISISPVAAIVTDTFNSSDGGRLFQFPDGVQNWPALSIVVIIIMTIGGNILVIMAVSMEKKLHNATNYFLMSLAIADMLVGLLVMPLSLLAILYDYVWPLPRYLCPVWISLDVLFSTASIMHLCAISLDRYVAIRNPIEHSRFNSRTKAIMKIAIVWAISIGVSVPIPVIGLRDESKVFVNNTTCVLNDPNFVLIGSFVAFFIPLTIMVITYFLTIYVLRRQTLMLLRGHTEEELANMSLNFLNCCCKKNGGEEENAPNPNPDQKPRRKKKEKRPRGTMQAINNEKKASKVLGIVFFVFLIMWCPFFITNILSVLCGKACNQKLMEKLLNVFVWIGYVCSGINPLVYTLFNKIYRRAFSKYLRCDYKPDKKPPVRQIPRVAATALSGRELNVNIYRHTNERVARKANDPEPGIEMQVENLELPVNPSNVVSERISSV

[13] = molecular target: T3, 5-hydroxytryptamine receptor 2C (Rattus norvegicus); assay: Displacement of [125I]-N-(p-I-Bn)-THAZ from 5HT2C receptor in rat midbrain membrane after 1 hr by scintillation counting analysis; type: cell membranes
[14] = molecular target: T3, 5-hydroxytryptamine receptor 2C (Rattus norvegicus); assay: Displacement of [125I]-N-(p-I-Bn)-THAZ from 5HT2C receptor in rat hippocampal membrane after 1 hr by scintillation counting analysis; type: cell membranes; conditions: Hippocampus

T2 sequence (P28223 whole entry): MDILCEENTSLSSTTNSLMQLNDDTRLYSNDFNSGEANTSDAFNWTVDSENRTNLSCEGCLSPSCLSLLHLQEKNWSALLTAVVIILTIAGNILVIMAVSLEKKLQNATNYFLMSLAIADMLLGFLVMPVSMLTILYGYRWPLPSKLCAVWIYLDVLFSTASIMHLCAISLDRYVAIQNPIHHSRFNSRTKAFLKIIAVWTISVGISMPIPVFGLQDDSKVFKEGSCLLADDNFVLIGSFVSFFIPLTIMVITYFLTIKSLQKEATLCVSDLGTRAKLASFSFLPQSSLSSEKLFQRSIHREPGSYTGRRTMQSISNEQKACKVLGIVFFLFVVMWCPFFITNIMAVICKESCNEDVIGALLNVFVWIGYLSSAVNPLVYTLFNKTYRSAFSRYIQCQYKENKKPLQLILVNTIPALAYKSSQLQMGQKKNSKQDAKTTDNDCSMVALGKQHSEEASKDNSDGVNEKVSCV

O=c1c2c(on1Cc1ccccc1)CCNCC2
Ratio EC50 [1]: 20 | Ratio EC50 [2]: 2 | Ratio EC50 [3]: 2 | Emax [4]: 90% | Emax [5]: 80% | Activity [6]: 33.6% | Activity [7]: 32.8% | Activity [8]: 34.7% | Activity [9]: 30.6% | Activity [10]: 38.8% | Activity [11]: 40.4% | Activity [12]: inactive | Activity [13]: inactive | Activity [14]: inactive
